Data published in ChEMBL document CHEMBL1125649, “Synthesis and antitumor activity of structural analogues of the epipodophyllotoxins” (J Med Chem, 1991).
In brackets after ≈: the same amount, converted by molar mass.

Experiments:
Assay type in all cases: functional, cell-based
[1] = system: A549; assay: Growth inhibition of A549 (human lung carcinoma) cell line.
In short: (§1)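 Cells from ATCC, grown in RPMI 1640 with 10% fetal calf serum. Compounds dissolved in DMSO, diluted in Earle's balanced salt solution then medium, 2-fold serial dilutions, each in triplicate versus triplicate drug-free controls. 2.5 × 10^3 cells per well, 72 h at 37 °C, 5% CO2. MTT added for 90 min, DMSO solubilization, absorbance at 570 nm. IC50 = 50% absorbance reduction versus control, by linear regression of dose-response curves.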

[2] = system: P388; assay: Growth inhibition of P388-D1 (murine leukemia) cell line.; settings: Mus musculus; in short: as §1
[3] = system: HT-29; assay: Growth inhibition of HT-29 (human colon adenocarcinoma) cell line.; in short: as §1

| Compound | IC50 [1] [µg/mL] | IC50 [2] [µg/mL] | IC50 [3] [µg/mL] |
| --- | --- | --- | --- |
| COC(=O)[C@@]12CCO[C@@H]1c1cc3c(cc1[C@H]2c1cc(OC)c(OC)c(OC)c1)OCO3 | 11.9 (≈ 27.8 µM) | 5.7 (≈ 13.3 µM) | 17.4 (≈ 40.6 µM) |
| COc1cc([C@@H]2c3cc4c(cc3[C@H](O)[C@@]23CCOC3=O)OCO4)cc(OC)c1OC | 5.1 (≈ 12.3 µM) | 2.5 (≈ 6.03 µM) | 5.3 (≈ 12.8 µM) |
| COc1cc([C@@H]2c3cc4c(cc3[C@]3(CO)COC(=O)[C@H]23)OCO4)cc(OC)c1O | 12.5 (≈ 31.2 µM) | 8 (≈ 20 µM) | 12.2 (≈ 30.5 µM) |
| COc1cc([C@@H]2c3cc4c(cc3[C@]3(CO)COC(=O)[C@H]23)OCO4)cc(OC)c1OC | 1.2 (≈ 2.9 µM) | 0.59 (≈ 1.42 µM) | 1.2 (≈ 2.9 µM) |
| COC(=O)[C@@]12CCO[C@@H]1c1cc3c(cc1[C@H]2c1cc(OC)c(O)c(OC)c1)OCO3 | > 50 | 43 (≈ 104 µM) | > 50 |
| COc1cc(C2CC(=O)c3cc4c(cc32)OCO4)cc(OC)c1OC (stereo not given) | 2.9 (≈ 8.47 µM) | 1.1 (≈ 3.21 µM) | 2.9 (≈ 8.47 µM) |
| COc1cccc2c1C(=O)c1c(O)c3c(c(O)c1C2=O)C[C@@](O)(C(=O)CO)C[C@@H]3O[C@H]1C[C@H](N)[C@H](O)[C@H](C)O1 [DOXORUBICIN] | 0.053 (≈ 0.0975 µM) | 0.017 (≈ 0.0313 µM) | 0.11 (≈ 0.202 µM) |
| COc1cc([C@@H]2c3cc4c(cc3[C@@H](O[C@@H]3O[C@@H]5CO[C@@H](C)O[C@H]5[C@H](O)[C@H]3O)[C@H]3COC(=O)[C@H]23)OCO4)cc(OC)c1O [ETOPOSIDE] | 1.03 (≈ 1.75 µM) | 0.063 (≈ 0.107 µM) | 1.7 (≈ 2.89 µM) |
| COc1cc([C@@H]2c3cc4c(cc3[C@H](O)[C@H]3COC(=O)[C@H]23)OCO4)cc(OC)c1OC [PODOFILOX] | 0.0043 (≈ 0.0104 µM) | 0.0013 (≈ 0.00314 µM) | 0.0043 (≈ 0.0104 µM) |

The next lines start with the values.

| IC50 [1] [µg/mL] | IC50 [2] [µg/mL] | IC50 [3] [µg/mL] | Compound |
| --- | --- | --- | --- |
| 12 (≈ 29.1 µM) | 7.9 (≈ 19.2 µM) | 10.3 (≈ 25 µM) | COc1cc([C@H]2C[C@@H](OC3CCCCC3)c3cc4c(cc32)OCO4)cc(OC)c1O |
| 1.1 (≈ 3.19 µM) | 0.57 (≈ 1.66 µM) | 3.2 (≈ 9.29 µM) | COc1cc([C@H]2C[C@@H](OC)c3cc4c(cc32)OCO4)cc(OC)c1O |
| 0.76 (≈ 2.3 µM) | 0.53 (≈ 1.6 µM) | 2.1 (≈ 6.36 µM) | COc1cc([C@H]2C[C@@H](O)c3cc4c(cc32)OCO4)cc(OC)c1O |
| 48.2 (≈ 120 µM) | 16.8 (≈ 42 µM) | > 50 | COc1cc([C@@H]2c3cc4c(cc3[C@@H](O)[C@@]23CCOC3=O)OCO4)cc(OC)c1O |
| 0.038 (≈ 0.11 µM) | 0.014 (≈ 0.0407 µM) | 0.032 (≈ 0.0929 µM) | COc1cc([C@H]2C[C@@H](O)c3cc4c(cc32)OCO4)cc(OC)c1OC |
| 19.4 (≈ 59.1 µM) | 1.7 (≈ 5.18 µM) | 19.2 (≈ 58.5 µM) | COc1cc(C2CC(=O)c3cc4c(cc32)OCO4)cc(OC)c1O (stereo not given) |
| 9.7 (≈ 23.5 µM) | 6.6 (≈ 16 µM) | 8.6 (≈ 20.8 µM) | COc1cc([C@H]2C[C@H](OC3CCCCC3)c3cc4c(cc32)OCO4)cc(OC)c1O |
| 46.9 (≈ 136 µM) | 8.1 (≈ 23.5 µM) | 41.5 (≈ 121 µM) | COc1cc([C@H]2C[C@H](OC)c3cc4c(cc32)OCO4)cc(OC)c1O |
| 9.9 (≈ 30 µM) | 4.2 (≈ 12.7 µM) | 12 (≈ 36.3 µM) | COc1cc([C@H]2C[C@H](O)c3cc4c(cc32)OCO4)cc(OC)c1O |
| > 50 | > 50 | > 50 | COc1cc([C@@H]2c3cc4c(cc3[C@H](O)[C@@]23CCOC3=O)OCO4)cc(OC)c1O |
| 31.3 (≈ 81 µM) | 7.1 (≈ 18.4 µM) | 28.8 (≈ 74.5 µM) | COc1cc([C@H]2C[C@H](OC(C)(C)C)c3cc4c(cc32)OCO4)cc(OC)c1O |
